The record followed here is ChEMBL document CHEMBL1127687, “Benzoxazolamines and benzothiazolamines: potent, enantioselective inhibitors of leukotriene biosynthesis with a novel mechanism of action” (J Med Chem, 1994).

The first assay is filed under the species Homo sapiens. Nature of the assay: Inhibitory activity of Ca-ionophore-A23187-induced Leukotriene B4 (LTB4) release in human polymorphonuclear leukocytes at the dose of 1 micro M concentration. The assay is classed as functional.
Conditions: not given
The method, boiled down: (§1)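 Human PMNs isolated from heparinized blood of healthy, medication-free donors (dextran sedimentation, Ficoll–Paque). DMSO stocks diluted into Ca/Mg-free Dulbecco's PBS. Cells (2.5 × 10^6/mL, PBS with Ca2+/Mg2+) preincubated with compound 15 min at 28 °C with shaking, then stimulated 10 min with A23187 (2.5 μM final). Stopped with EGTA (10 mM final), centrifuged, supernatant LTB4 measured by RIA.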
For `CCOC(=O)C(Cc1cncn1CC)Nc1nc2cc(C(C)C)ccc2o1` (configuration not stated), the Inhibition is 59%. On the same count and under the same terms, under `CCOC(=O)C(Cc1c[nH]cn1)Nc1nc2cc(C(C)C)ccc2o1` (configuration not stated) stands 26%.

For a further assay, the species on record is Homo sapiens. Nature of the assay: Inhibitory activity of Ca-ionophore-A23187-induced Leukotriene B4 (LTB4) release in human polymorphonuclear leukocytes at the dose of 3 micro M concentration. The assay is classed as functional.
Conditions: not given
The method, boiled down: as §1
As to `O=S1(=O)CCN(CC(Nc2nc3cc(Cl)ccc3o2)c2ccccc2)CC1` (configuration not stated), the Inhibition was found to be 46%.

Turning to `CCOC(=O)C(Cc1ccccc1)Cc1nc2ccccc2s1` (configuration not stated), the Inhibition amounted to 56%. The same measure, in the same setting: under `NC(=O)c1ccc2oc(NC(CC3CCCCC3)c3ccccc3)nc2c1` (configuration not stated) stands 35%; under `CCOC(=O)C(Nc1nc2ccccc2s1)c1ccccc1` (configuration not stated), 61%.

`O=[N+]([O-])c1ccc2oc(NC(Cc3ccc(O)cc3)c3ccccn3)nc2c1` (configuration not stated): the Inhibition is 27%. On to `O=C(O)C(Cc1ccccc1)Nc1nc2ccccc2s1` (configuration not stated), for which the Inhibition is on record as -19%.

The same assay, now with this note: in the assay text read “0.3 micro M” for “3 micro M”.
For `OCc1ccc2oc(NC(CC3CCCCC3)c3ccccc3)nc2c1` (configuration not stated), the Inhibition came to 41%.

The species named for the next assay is Homo sapiens. As to the kind of experiment: Inhibitory activity of Ca-ionophore-A23187-induced Leukotriene B4 (LTB4) release in human polymorphonuclear leukocytes. The assay is classed as functional.
Conditions: not given
The method in brief: as §1
Regarding `c1ccc(C(CC2CCCCC2)Nc2nc3ccccc3o2)cc1` (stereo in doubt; 26c), the IC50 amounted to 340 nM. That is a sub-micromolar value. Same read-out and setting: under `c1ccc(C(CC2CCCCC2)Nc2nc3ccccc3o2)cc1` (stereo in doubt; 26a) stands 8 nM. On the same count and under the same terms, under `c1ccc(C(CC2CCCCC2)Nc2nc3ccccc3o2)cc1` (stereo in doubt; 26b) stands 6 nM. Same read-out and setting: under `Fc1ccc(CC(Nc2nc3cc(Cl)ccc3o2)c2ccccn2)cc1` (stereo in doubt; 59c) stands 320 nM; under `Fc1ccc(CC(Nc2nc3cc(Cl)ccc3o2)c2ccccn2)cc1` (stereo in doubt; 59a), 20 nM. With `CN1CCN(CC(Nc2nc3cc(Cl)ccc3o2)c2ccccc2)CC1` (configuration not stated), the Inhibition was 21%.

The assay is the same for the next values; noted with them: Homo sapiens.
As to `CCCCc1ccc2nc(NC(Cc3ccc(Cl)cc3)C(=O)OCC)sc2c1` (configuration not stated), inhibition was half-maximal at 180 nM (IC50). On the same count and under the same terms, the result for `c1ccc(CC(Nc2nc3ccccc3o2)c2ccccc2)cc1` (configuration not stated) reads 51 nM; that for `Cc1nc(CC(Nc2nc3cc(C(C)C)ccc3o2)c2ccccn2)cs1` (configuration not stated), 29 nM; that for `CS(=O)(=O)Nc1ccc2oc(NC(CC3CCCCC3)c3ccccc3)nc2c1` (configuration not stated), 160 nM. Same read-out and setting: under `COCC(Cc1ccc(F)cc1)Nc1nc2cc(C(C)C)ccc2o1` (configuration not stated) stands 17 nM. The same measure, in the same setting: the result for `CCOC(=O)C(Cc1ccccc1)Nc1nc2cc(CC)ccc2s1` (configuration not stated) reads 12 nM. For the compound `Cc1cccc(C(CC2CCCCC2)Nc2nc3ccccc3o2)c1` (configuration not stated), the IC50 worked out at 300 nM. The same measure, in the same setting: the result for `Clc1ccccc1C(CC1CCCCC1)Nc1nc2ccccc2o1` (configuration not stated) reads 80 nM; that for `CCOC(=O)C(Cc1ccc(F)cc1)Nc1nc2ccccc2s1` (configuration not stated), 330 nM; that for `COc1ccc2oc(NC(Cc3ccc(F)cc3)c3ccccn3)nc2c1` (configuration not stated), 11 nM.

As to `Clc1ccc2oc(NC(Cc3ccccc3)c3ccccc3)nc2c1` (configuration not stated), the IC50 was determined as 23 nM.

Compound `CC(C)c1ccc2oc(N[C@H](CN3CCCCC3)c3ccccc3)nc2c1` registered an IC50 of 1200 nM. Compound `CCCOCC(Cc1ccc(F)cc1)Nc1nc2cc(C(C)C)ccc2o1` (configuration not stated) gave an IC50 of 170 nM. In turn, `CCOC(=O)C(Cc1ccccc1)Nc1nc2ccccc2s1` (configuration not stated) showed an IC50 of 360 nM. Same read-out and setting: under `CCOC(=O)C(Cc1ccccc1)N(C)c1nc2ccccc2s1` (configuration not stated) stands 1000 nM. On the same count and under the same terms, the result for `CCOC(=O)[C@H](Cc1ccccc1)Nc1nc2ccccc2s1` reads 230 nM; that for `Cc1ccc2oc(N[C@@H](CC3CCCCC3)c3ccccn3)nc2c1` [ONTAZOLAST], 1 nM; that for `CC(C)c1ccc2oc(NC(Cc3cccc(Cl)c3)c3ccccn3)nc2c1` (configuration not stated), 5 nM. The same measure, in the same setting: under `COC(=O)[C@H](CC1CCCCC1)Nc1nc2ccccc2o1` stands 5 nM; under `CCOC(=O)c1ccc2oc(NC(CC3CCCCC3)c3ccccc3)nc2c1` (configuration not stated), 45 nM. `O=C(O)c1ccc2oc(NC(CC3CCCCC3)c3ccccc3)nc2c1` (configuration not stated) showed an IC50 of 150 nM. This IC50 is about 3.3-fold higher than that of the compound before. Same read-out and setting: the result for `CCOCC(Cc1ccc(F)cc1)Nc1nc2cc(C(C)C)ccc2o1` (configuration not stated) reads 41 nM. `Fc1ccc(CC(Nc2nc3cc(C(F)(F)F)ccc3o2)c2ccccn2)cc1` (configuration not stated) had an IC50 of 8 nM. For the compound `CCOC(=O)C(Cc1ccccc1)Nc1nc2cc(C(C)C)ccc2o1` (configuration not stated), the IC50 is 0.5 nM. In turn, `CC(C)c1ccc2oc(NC(Cc3ccc(F)cc3)c3ccccn3)nc2c1` (configuration not stated) registered an IC50 of 12 nM. Take `CN(C)S(=O)(=O)c1ccc2oc(NC(Cc3ccc(F)cc3)c3ccccn3)nc2c1` (configuration not stated): half-maximal inhibition (IC50) was put at 50 nM. Still for that read-out and setting: the result for `CCOC(=O)c1ccc2oc(NC(Cc3ccc(F)cc3)c3ccccn3)nc2c1` (configuration not stated) reads 27 nM; that for `Fc1ccc(CC(Nc2nc3cc(F)c(F)cc3o2)c2ccccn2)cc1` (configuration not stated), 30 nM; that for `CC(=O)C(Cc1ccccc1)Nc1nc2ccc(C(C)C)cc2o1` (configuration not stated), 350 nM. With `Cc1ccc2oc(NC(CC3CCCCC3)c3ccccn3)nc2c1` (configuration not stated), it took 4 nM to reach half-maximal inhibition (IC50). Same read-out and setting: the result for `CC(C)c1ccc2oc(NC(CC3CCCCC3)c3ccccc3)nc2c1` (configuration not stated) reads 6 nM. `Cc1ccc2oc(NC(CC3CCCCC3)c3ccncc3)nc2c1` (configuration not stated) displayed an IC50 of 190 nM.

For `COc1ccc(CC(Nc2nc3cc([N+](=O)[O-])ccc3o2)c2ccccn2)cc1` (configuration not stated), it took 14 nM to reach half-maximal inhibition (IC50).

For `COc1ccc2oc(NC(Cc3ccccc3)c3ccccc3)nc2c1` (configuration not stated), the IC50 turned out to be 9 nM. The same measure, in the same setting: the result for `Cc1ccc2oc(NC(CC3CCCCC3)c3cccnc3)nc2c1` (configuration not stated) reads 20 nM; that for `Cc1ccc2oc(N[C@H](CC3CCCCC3)c3ccccn3)nc2c1`, 40 nM; that for `CCOC(=O)C(Cc1ccc(Cl)cc1)Nc1nc2ccccc2s1` (configuration not stated), 200 nM. On the same count and under the same terms, the result for `Fc1ccc(CC(Nc2nc3cc(F)ccc3o2)c2ccccn2)cc1` (configuration not stated) reads 21 nM; that for `COC(=O)[C@@H](CC1CCCCC1)Nc1nc2ccccc2o1`, 100 nM. The same measure, in the same setting: the result for `CCOC(=O)[C@H](Cc1ccccc1)Nc1nc2ccccc2o1` reads 150 nM.

`CN(C)C(=O)c1ccc2oc(NC(CC3CCCCC3)c3ccccc3)nc2c1` (configuration not stated) gave an IC50 of 170 nM. Take `CNC(=O)C(CC1CCCCC1)Nc1nc2cc(C)ccc2o1` (configuration not stated): the IC50 came to 72 nM. Same read-out and setting: the result for `CC(=O)Nc1ccc2oc(NC(CC3CCCCC3)c3ccccc3)nc2c1` (configuration not stated) reads 78 nM. Same read-out and setting: under `CCOC(=O)[C@@H](Cc1ccccc1)Nc1nc2ccccc2o1` stands 1500 nM; under `CCOC(=O)C(Cc1ccc(Br)cc1)Nc1nc2ccccc2s1` (configuration not stated), 150 nM; under `CCOC(=O)C(Cc1ccc(Cl)cc1)Nc1nc2ccc(OC)cc2s1` (configuration not stated), 230 nM. Same read-out and setting: under `CC(C)c1ccc2oc(NC(CN3CCOCC3)c3ccccc3)nc2c1` (configuration not stated) stands 52 nM; under `CSCC(Cc1ccccc1)Nc1nc2cc(C(C)C)ccc2o1` (configuration not stated), 13 nM. `Clc1ccc2oc(NC(CN3CCSCC3)c3ccccc3)nc2c1` (configuration not stated): the IC50 worked out at 48 nM. Still for that read-out and setting: under `c1ccc(CC(Nc2nc3ccccc3s2)c2ccccc2)cc1` (configuration not stated) stands 170 nM.

Turning to `CCOC(=O)C(Cc1ccc(Cl)cc1)Nc1nc2ccc(C(C)C)cc2s1` (configuration not stated), the IC50 turned out to be 330 nM. This IC50 lies about 1.9-fold higher than the previous one.

`CC(C)c1ccc2oc(NC(Cc3ccc(Cl)cc3)c3ccccn3)nc2c1` (configuration not stated) registered an IC50 of 29 nM. Compound `CC(C)c1ccc2oc(N[C@@H](CN3CCCCC3)c3ccccc3)nc2c1` displayed an IC50 of 100 nM.

Take `CCOC(=O)C(Cc1ccccc1)Nc1nc2ccc(C(C)C)cc2o1` (configuration not stated): half-maximal inhibition (IC50) was put at 220 nM. Compared with the last compound, the IC50 is about 2.2-fold higher.

Compound `CCOC(=O)C(Cc1csc(C)n1)Nc1nc2cc(C(C)C)ccc2o1` (configuration not stated) returned an IC50 of 16 nM.

With `O=[N+]([O-])c1ccc2oc(NC(Cc3ccc(F)cc3)c3ccccn3)nc2c1` (configuration not stated), inhibition was half-maximal at 16 nM (IC50). Consider `N#Cc1ccc2oc(NC(CC3CCCCC3)c3ccccc3)nc2c1` (configuration not stated), for which the midpoint of inhibition, the IC50, lay at 15 nM. Same read-out and setting: under `COc1ccc(C(CC2CCCCC2)Nc2nc3ccccc3o2)cc1` (configuration not stated) stands 550 nM; under `Cc1noc(C(Cc2ccc(F)cc2)Nc2nc3cc(C(C)C)ccc3o2)n1` (configuration not stated), 440 nM; under `CCOC(=O)C(Cc1ccccc1)Nc1nc2ccc(CC)cc2s1` (configuration not stated), 240 nM. For `CCOC(=O)C(CCc1ccccc1)Nc1nc2ccccc2s1` (configuration not stated), it took 520 nM to reach half-maximal inhibition (IC50). The same measure, in the same setting: under `Fc1ccc(C(CC2CCCCC2)Nc2nc3ccccc3o2)cc1` (configuration not stated) stands 170 nM.
